Data published in the EternaBench riboswitch data.

Tested on: MS2 coat protein
Test: apparent Kd, MS2 coat protein; higher = weaker binding; RNA-MaP array; FMN 200 µM where present
Summary of the method: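 Binding was read on Illumina sequencing-chip clusters where stalled E. coli RNA polymerase had transcribed each design. A titration of SNAP-549-labelled MS2 coat protein began at 0.7 or 1.5 nM and doubled to 3 µM, once without ligand and once with constant ligand, in 100 mM Tris-HCl pH 7.5, 80 mM KCl, 4 mM MgCl2, BSA, DTT, yeast tRNA and Tween-20. The apparent Kd is the median of filtered per-cluster binding-curve fits, based on green signal normalised to red-channel RNA signal and control-cluster median Fmax.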

[1] = designed as: ON switch for flavin mononucleotide, no ligand
[2] = ligand present: flavin mononucleotide, designed as: ON switch for flavin mononucleotide
[3] = designed as: OFF switch for flavin mononucleotide, no ligand
[4] = ligand present: flavin mononucleotide, designed as: OFF switch for flavin mononucleotide

Sequence	apparent Kd [1]	apparent Kd [2]	apparent Kd [3]	apparent Kd [4]
ACCACGAUAGCGAUAUGAUCGAGAGAUCAUGUCGCUAUUUUUAGAAGGACAUGAGGAUCACCCAUGUAGGAUAUGGGACGUGGA	24.7 nM	10.3 nM	–	–
UGUUGUAAACAGAACAUGAGGAUCACCCAUGUGCUCUCGUGUAAGGAUAUACAUUCGUAUGGAAAGUAGAAGGUACUAAUUAUG	103 nM	117 nM	–	–
UGGUCAUGAUCAGGAUAUUAACAUGGGCUACAUUAAGAAGGGAUAGUGAGAUACGAACUACAUGAGGAUCACCCAUGUGUUGUU	68.7 nM	55.4 nM	–	–
ACAUGAGACUAAGGAUAUGAUGUACCUAUAUGUGACAUGAGGAUCACCCAUGUGGUAAGUAUGAUUCAGAAGGUAGAGAUAUGU	98.7 nM	32.6 nM	–	–
GUACUGUAGUGAGGAUAUACGAGUUCGAUAGAACGGCGAUCCAUAUAUACAUGAGGAUCACCCAUGUAGAAGGCACUUCAGUAC	–	–	7.69 nM	100 nM
UUUUAGAGAGGAUAUAUAAAGUGAAACAUGAGGAUCACCCAUGUAAUUUUAUGGAUGUAAAUAGAAGGCUCAUUUA	–	–	33.3 nM	28.6 nM
CCAUGUUAGCAGGAUAUGCAAUAAAUCUUUUAAGCAGAAGGGCUUACAUGAGGAUCACCCAUGUAUAAAGUCAA	–	–	19.8 nM	45.6 nM
GCAUUGAUAACAGGAUAUAUGUUUCCUACAUGAGGAUCACCCAUGUAGGUGAUCAGCCGAGAAAAGUAGAAGGGUUAUCAAUGC	16.7 nM	15.4 nM	–	–
UUGGAGUUCGUAGGAUAUGUAGGAUAUUCCUACAUGAGGAUCACCCAUGUUGACAUGGAGGAAGGACAGAAGGACGAGCUCCAU	206 nM	225 nM	–	–
CACAGGGAUUCAGGAUAUAUUAGCCGAGGCCGCGUAGAAGGGAAAUCCUGACAUGAGGAUCACCCAUGUCGACCCGCCUUCCAC	24.2 nM	25.3 nM	–	–
AAAAAAUGAGGAUAUACAUGAAAAAAAAAAAAAAAAAAAAAACAUGAGGAUCACCCAUGUAGAAGGCGUAAAAA	–	–	51.2 nM	41.4 nM
ACCAUUUACUAAUCGUCUAUACAUGAGGAUCACCCAUGUUAUGAGGAUAUCGUCGUGAAACACGACGAGAAGGCAUAGCAUUCG	–	–	32.2 nM	132 nM
UUUUAACAUGAGGAUCACCCAUGUGAGGAUAUCGAAAUUUAUAUUAAUAUUAAUAUAUCGAGAAGGCACAUUUU	–	–	79.8 nM	104 nM
GUAGCAUACCGAGGAUAUUCUGGGCAUAAAUAAACAUGAGGAUCACCCAUGUGGCGAAAGCCUAGGGAGAAGGCGGAAUGCUAC	14.8 nM	13.6 nM	–	–
GAUGUUCUGGUCAGGAUAUGCAUCCGUCGGCCGGAGCAGAAGGGACAUGAGGAUCACCCAUGUGCGGGUACAAA	–	–	38.7 nM	38.3 nM
GCAUCACAUGAGGAUCACCCAUGUCUUCGGAGUGGAGGAUAUGGUCACUGUAAACAGUGGCCAGAAGGCCGGAUGC	82.6 nM	94.5 nM	–	–
UUCAAAUUCGUAGGAUAUGUAUAAAUUUUCUACAUGAGGAUCACCCAUGUUUCCAUUUUAAAUUGACAGAAGGACGUAAUCUAA	30 nM	9.73 nM	–	–
GACCAGGCAGGAUAUACAUGAGGAUCACCCAUGUGUCUGCGUUGGGCACGUGAACACGGUAGAAGGGCCUUGAC	–	–	12.2 nM	22.9 nM

Sequence	apparent Kd [1]	apparent Kd [2]	apparent Kd [3]	apparent Kd [4]
CCGGAAGUAGAGGAUAUAGGAGUCGAUAGACUCCUAGAAGGCUAUACAUGAGGAUCACCCAUGUGUCCUACCGG	–	–	19.6 nM	31 nM
AAGCGACAUGAGGAUCACCCAUGUAGCAGGGUCAGAGGAUAUUUGAGCUUGGUGAGGGUUAAAGAAGGUUGAAAUC	25.2 nM	33.1 nM	–	–
GGAUCGUAUGUGAGGAUAUACCACUGGAUACAGUGGUAGAAGGCACAUGAGGAUCACCCAUGUCCUAUCGAUCC	–	–	146 nM	196 nM
GUCAGCUCGUGAGGAUAUACAACAGUGCUUCGGCAGUGUAUUAAGAUCACAUGAGGAUCACCCAUGUAGAAGGCACGAGCUGAU	–	–	13.1 nM	207 nM
UAUACACAUGAGGAUCACCCAUGUGAGGAUAUGCGUACGUUGUCCGUAGGCGACGUGCGCAGAAGGCGCAAGGU	–	–	72.7 nM	104 nM
GAAAAGCGAGGAUAUACAUGAGGAUCACCCAUGUGUUGGGUGCGUUGGCUAGUCGUCUGUAGAAGGCGCACAAA	–	–	904 nM	466 nM
CGUAGGCCUCUCAACAUGAGGAUCACCCAUGUACGUGAAACGUAGGAUAUCACACAACUAAUGUGUGAGAAGGGCGCGCCGGAG	126 nM	124 nM	–	–
AUUAUAUAGAAAGGAUAUAGAAUAUUAUUUUAACAUGAGGAUCACCCAUGUAACCUUAUGUGUAGCUAGAAGGUUCAUUUAUUA	–	–	61.8 nM	78.1 nM
UUGGACGUCGUAGGAUAUGUAGGAUAUUCCUACAUGAGGAUCACCCAUGUUGACAUGGAAGAAUGACAGAAGGACGAUGUCCAU	712 nM	11.8 nM	–	–
GUCGUGUGAGGAUAUCGAUUAUGGAAGUCUAGAUCCAUACGCGAGAAGGCACAUGAGGAUCACCCAUGUAAUGG	–	–	337 nM	96.1 nM
AUACGUGAGAAGGAUAUCACUCGCCAAAGGCGUUGAGAAGGUUUCACAUGAGGAUCACCCAUGUGCUCUUCUAG	–	–	27.7 nM	61.5 nM
GUCGGAAACGACAAAAGUAGCAUAGGAGAAGGCAUGUCAUAAGACAUGAGGAUCACCCAUGUGCAUGAGGAUAUCCUAUGCUAC	5.53 nM	4.98 nM	–	–
ACAUGAGGAUCACCCAUGUGAAAACAAUGGCUGACACAGAGAUAGGAUAUAUGUGCAUAUCAAACAUAGAAGGGUCAUAACUGG	–	–	50 nM	50.6 nM
CUCUGCCGGCAGGAUAUUAGGUUACGAUGACGUUGAGAAGGGCUGACAUGAGGAUCACCCAUGUAGGGCUCCAU	–	–	18.8 nM	24.5 nM
CAGGUAGACUGAGGAUAUACAAGACUUAGUCUAUCUAGGUCAUUAACCACAUGAGGAUCACCCAUGUAGAAGGCAGUCUGCCUG	–	–	17.7 nM	23.9 nM
GUAGAGUAGUGAGGAUAUACGAGAUCGAUAGAUCGGCGAUCCAAUUAUACAUGAGGAUCACCCAUGUAGAAGGCACUUCUCUAC	–	–	12.6 nM	116 nM
UGAUAGGACAGAGGAUAUACCGAUAGGAUCUACUAUCGAACAAUCCUCACAUGAGGAUCACCCAUGUAGAAGGCUGUCCUAUCU	–	–	25.2 nM	284 nM
AGUGGUUACACAGGAUAUCCUCGUUAUUAACUAGGAGAAGGGUGGACACCACACAUGAGGAUCACCCAUGUACCACGAUAAAGA	209 nM	42.4 nM	–	–
